Measured values pooled from the literature.
Each line is one published result; the experiments were not run side by side.
Observed: enzyme activity
Mode: inhibitor
HDAC1: Histone deacetylase 1 (HDAC1, Homo sapiens, UniProt Q13547)
PARP10: Protein mono-ADP-ribosyltransferase PARP10 (PARP10, Homo sapiens, UniProt Q53GL7)

The IC50 of `Cc1ccc(S(=O)(=O)[N](Nc2ccc([N+](=O)[O-])cc2[N+](=O)[O-])[Sn]([Cl])[Cl])cc1` is reported as 1520 nM (Polyunsaturated fatty acid 5-lipoxygenase (ALOX5, Homo sapiens, UniProt P09917)).
The IC50 of `O=C(NO)c1ccc(Cn2cnc3c(Nc4ccc(F)c(Cl)c4)ncnc32)cc1` is reported as 341 nM (HDAC1; fluorescence).
The IC50 of `COc1ccc(N(Cc2nc(-c3ccccc3)cs2)C(=O)CCCCCC(=O)NO)cc1` is reported as 1.6 nM (HDAC1).
For `Nc1nc2c(ncn2[C@H]2CC[C@@H](COP(=O)(O)OP(=O)(O)OP(=O)(O)O)O2)c(=O)[nH]1`, the IC50 was 550 nM (TERT (Tribolium castaneum, UniProt Q0QHL8); fluorescence).
The IC50 of `COc1ccc(N(Cc2nc(-c3ccc(F)cc3)cs2)C(=O)CCCCCC(=O)NO)cc1` is reported as 0.9 nM (HDAC1).
`O=C1CC[C@H](N2Cc3cc(N4CCN(CC5CCN(c6ccc([C@@H]7c8ccc(O)cc8CC[C@@H]7c7ccccc7)cc6)CC5)CC4)ccc3C2=O)C(=O)N1` has an IC50 of 900 nM (ATP-dependent translocase ABCB1 (ABCB1, Homo sapiens, UniProt P08183)).
The IC50 of `O=C(NO)c1ccc(Cn2cnc3c(Nc4ccc(Cl)cc4)ncnc32)cc1` is reported as 166 nM (HDAC1; fluorescence).
With `CCCCn1c(=O)c2cc(F)ccc2c2nnn(Cc3ccc(C)cc3)c21` the IC50 was over 10000 nM (PARP10).
The IC50 of `COc1ccc(N(Cc2nc(-c3ccc(Cl)cc3)cs2)C(=O)CCCCCC(=O)NO)cc1` is reported as 1.7 nM (HDAC1).
`COc1cccc(Cn2nnc3c4ccc(F)cc4c(=O)[nH]c32)c1` gave an IC50 of 1660 nM (PARP10).
For `Nc1cnccc1Nc1ccc(Cl)c(Cl)c1`, the IC50 was over 100000 nM (Uracil-DNA glycosylase (UNG, Homo sapiens, UniProt P13051)).
The IC50 of `Cc1ccc(Cn2nnc3c4ccc(C(F)(F)F)cc4c(=O)[nH]c32)cc1` is reported as over 10000 nM (PARP10).
The IC50 of `COc1ccc(N(Cc2nc(-c3ccc(C)cc3)cs2)C(=O)CCCCCC(=O)NO)cc1` is reported as 2.6 nM (HDAC1).
The IC50 of `O=c1cc(-c2ccccc2)oc2cc(O)c(O)c(O)c12` is reported as 6360 nM (Seed linoleate 13S-lipoxygenase-1 (Glycine max, UniProt P08170)).
`c1ccc2c(-c3cnn4cc(-c5ccc(N6CCNCC6)cc5)cnc34)ccnc2c1` gave an IC50 of 89.7 nM (TGF-beta receptor type-2 (TGFBR2, Homo sapiens, UniProt P37173)).
The IC50 of `O=c1[nH]c2c(nnn2C2CCCCC2)c2ccccc12` is reported as over 10000 nM (PARP10).
The IC50 of `COc1ccc(N(Cc2nc(-c3cccc(Cl)c3)cs2)C(=O)CCCCCC(=O)NO)cc1` is reported as 4.9 nM (HDAC1).
The IC50 of `Cc1ccccc1Cn1nnc2c3ccc(F)cc3c(=O)[nH]c21` is reported as over 10000 nM (PARP10).
`COc1ccc(Nc2ncnc3c2ncn3Cc2ccc(C(=O)NO)cc2)cc1` has an IC50 of 112 nM (Histone deacetylase 8 (HDAC8, Homo sapiens, UniProt Q9BY41)).
With `COc1ccc(N(Cc2csc(-c3ccc(Br)cc3)n2)C(=O)CCCCCC(=O)NO)cc1` the IC50 was 1 nM (HDAC1).
`O=c1[nH]c2c(nnn2-c2ccc(Br)cc2)c2ccccc12` has an IC50 of over 10000 nM (PARP10).
With `COc1ccc(N(Cc2csc(-c3ccccc3Cl)n2)C(=O)CCCCCC(=O)NO)cc1` the IC50 was 2.1 nM (HDAC1).
`O=C(NO)c1ccc(Cn2cnc3c(Nc4cccc([N+](=O)[O-])c4)ncnc32)cc1` gave an IC50 of 148 nM (HDAC1; fluorescence).
`COc1ccc(N(Cc2csc(-c3ccccc3)n2)C(=O)CCCCCC(=O)NO)cc1` has an IC50 of 1.1 nM (HDAC1).
The IC50 of `COc1cccc(Cn2nnc3c4ccccc4c(=O)[nH]c32)c1` is reported as 219 nM (PARP10).
